For test [1], the system named is T47D. Put plainly: Inhibition of mitochondrial ETC complex 1 in human digitonin-permeabalized T47D cells assessed as inhibition of malate/pyruvate-initiated respiration at 30 uM after 2 hrs by Clarke-type electrode analysis. In kind it is cell-based.
Test [2] concerns the target Mitochondrial complex I (NADH dehydrogenase). Put plainly: Inhibition of mitochondrial ETC complex 1 in human T47D cells assessed as inhibition of 1,10-phenanthroline-induced HIF1 activation incubated for 30 mins prior to 1,10-phenanthroline-challenge measured after 16 hrs by luciferase reporter assay. The test is classed as cell-based. An outline of the steps: (§1)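 pHRE-luc reporter transfected T47D cells were exposed for 16 h to hypoxia (1% O2) or to chemical hypoxia (10 μM 1,10-phenanthroline) in the presence of compound. The highest concentration tested was 30 μM. Luciferase signal was expressed as % inhibition of the induced control. IC50 and 95% CI came from one representative concentration-response experiment run in triplicate. Cycloheximide at 10 μM served as control.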

In test [3] the test system is T47D. Put plainly: Inhibition of mitochondrial ETC complex 4 in human digitonin-permeabalized T47D cells assessed as inhibition of ascorbate/TMPD-initiated respiration at 30 uM after 2 hrs by Clarke-type electrode analysis in presence of antimycin A. The test is classed as cell-based.
For test [4], the system named is T47D. Put plainly: Inhibition of mitochondrial ETC complex 1 in human digitonin-permeabalized T47D cells assessed as inhibition of malate/pyruvate-initiated respiration at 30 uM after 2 hrs by Clarke-type electrode analysis in presence of succinate. In kind it is cell-based.
Test [5] deals with Mitochondrial complex I (NADH dehydrogenase). Put plainly: Inhibition of mitochondrial ETC complex 1 in human T47D cells assessed as inhibition of 1% O2-induced HIF1 activation incubated for 30 mins prior to 1% O2-challenge measured after 16 hrs by luciferase reporter assay. In kind it is cell-based. An outline of the steps:
as §1

Test [6] has as its system T47D. Put plainly: Inhibition of mitochondrial ETC complex 1 in human T47D cells assessed as inhibition of oxygen consumption at 30 uM after 5 to 10 mins by Clarke-type electrode analysis. The test is classed as cell-based. An outline of the steps: (§2)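 For acute exposure, intact T47D cells received compound at 3, 10 or 30 μM for 5–10 min. Oxygen consumption was then measured with a Clarke-type electrode, with rotenone at 1–100 nM as control. Results are % inhibition of the untreated rate, averaged over two independent experiments with deviation from the average.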

The subject of test [7] is T47D. Put plainly: Antiproliferative activity against human T47D cells at 1 to 10 uM after 48 hrs by SRB assay. The test is classed as functional, cell-based. An outline of the steps: (§3)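 T47D or MDA-MB-231 breast tumor cells were exposed to 1, 3, 10 and 30 μM for 48 h or 144 h (6 d). For the 6 d exposure, medium was replaced after 3 days with fresh medium containing compound. Stocks were 4 mM in 2-propanol, with final solvent below 0.75%. Viability was measured by sulforhodamine B and expressed as % inhibition of the untreated control: [1−(OD treated/OD control)]×100.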

Test [8] concerns T47D. Put plainly: Inhibition of mitochondrial ETC complex 1 in human T47D cells assessed as inhibition of oxygen consumption after 5 to 10 mins by Clarke-type electrode analysis. In kind it is cell-based. The gist of the method: as §2
Test [9] concerns T47D. Put plainly: Inhibition of mitochondrial ETC complex 2 in human digitonin-permeabalized T47D cells assessed as inhibition of succinate-initiated respiration at 30 uM after 2 hrs by Clarke-type electrode analysis. The test is classed as cell-based.
Test [10] deals with MDA-MB-231. Put plainly: Antiproliferative activity against human MDA-MB-231 cells at 1 to 10 uM after 48 hrs by SRB assay. In kind it is functional, cell-based. An outline of the steps: as §3
The subject of test [11] is MDA-MB-231. Put plainly: Antiproliferative activity against human MDA-MB-231 cells at 1 to 30 uM after 144 hrs by SRB assay. The test is classed as functional, cell-based. An outline of the steps:
as §3

The subject of test [12] is T47D. Put plainly: Antiproliferative activity against human T47D cells at 30 uM after 48 hrs by SRB assay. In kind it is functional, cell-based. The gist of the method:
as §3

The test system of test [13] is MDA-MB-231. Put plainly: Antiproliferative activity against human MDA-MB-231 cells at 30 uM after 48 hrs by SRB assay. The test is classed as functional, cell-based. The gist of the method:
as §3

Test [14] concerns T47D. Put plainly: Antiproliferative activity against human T47D cells at 1 to 30 uM after 144 hrs by SRB assay. The test is classed as functional, cell-based. The gist of the method:
as §3

The source made the active and inactive calls. The rule behind the calls is not given here.

As for `CC(C)=CCC/C(C)=C/COc1ccc2ccc(=O)oc2c1` [AURAPTENE], in [1], the inhibition entry is “Active”. The IC50 came to 18.8 µM in [2] and 10.2 µM in [5]. Further, the inhibition entry in test [3], in test [4] and in [9] was “inactive” throughout. Besides, the figures for the inhibition in test [6] and in [8] were 30% and “Dose-dependent effect”, respectively. In addition, the result in [7] and in [10] was Active.

As for `COc1cc2ccc(=O)oc2cc1OC/C=C(\C)CCC=C(C)C`, the half-inhibitory concentration (IC50) in test [2] is 24.2 µM; in test [5], 17.5 µM. Further, the inhibition is 30% in test [6] and “Dose-dependent effect” in [8]. For the same compound, the outcome in [7] and in [10] was Active.

Turning to `CCCCCCCCCCC(=O)O[C@H](CC/C(C)=C/COc1ccc2ccc(=O)oc2c1)C(C)(C)O` [R-(+)-MARMIN-6'-UNDECANOATE], the result in test [11], in [12], in test [13], in test [14], in test [7] and in [10] was Active. Also, the results for the 50% inhibitory concentration (IC50) in test [2] and in test [5] were 3.67 µM and 0.87 µM, respectively. Moreover, the inhibition was 30% in [6] and “Dose-dependent effect” in test [8].

On to `C/C(=C\COc1ccc2ccc(=O)oc2c1)CC[C@@H](O)C(C)(C)O` [R-(+)-MARMIN], for which the IC50 in test [2] and in [5] was over 30 µM in each case. Further, the inhibition in [6] worked out at 20%. Besides, the result in [7] and in test [10] was Active.

As to `COc1cc(C[C@H]2CO[C@H](c3ccc(O)c(OC)c3)[C@H]2COC(=O)CC(C)C)ccc1O` [(+)-9'-ISOVALEROXYLARICIRESINOL], the values for the IC50 in [2] and in [5] were 4.9 µM and 9.1 µM, respectively. The inhibition result in test [6] is “inactive”.

In the case of `COC(C)(C)[C@H](O)CC/C(C)=C/COc1ccc2ccc(=O)oc2c1`, the IC50 in test [2] was over 30 µM; in [5] it was 19.3 µM. Also, the inhibition in [6] is 30%; in test [8], “Dose-dependent effect”. The result in test [7] and in test [10] was Active.

`C/C(=C\COc1ccc2ccc(=O)oc2c1)CC[C@@H](O)C(C)(C)Cl`: in [1], the inhibition result was “Active”. For the same compound, the IC50 in test [2] came out at 11.1 µM; in [5] it was 16.7 µM. Besides, the inhibition entry in [3], in [4] and in test [9] was “inactive” each time. The inhibition is 30% in test [6] and “Dose-dependent effect” in test [8]. Also, the outcome in test [7] and in test [10] was Active.

As for `CC(C)=CCOc1ccc(CCNC(=O)/C=C/c2ccccc2)cc1` [DEHYDROMARMELINE], the inhibition result in test [1] was “Active”. The IC50 was over 30 µM in [2] and 15.1 µM in test [5]. Further, the inhibition entry in test [3], in test [4] and in test [9] was “inactive” each time. For the same compound, the inhibition in test [6] turned out to be 70%.

Turning to `CCCCCCCCCCCCCCCC(=O)O[C@H](CC/C(C)=C/COc1ccc2ccc(=O)oc2c1)C(C)(C)O` [R-(+)-MARMIN-6'-PALMITATE], the IC50 in test [2] and in test [5] was over 30 µM each time. In addition, the inhibition in test [6] turned out to be 20%. For the same compound, the outcome in test [7] and in test [10] was Active.

Source of the values: ChEMBL document CHEMBL2346643, “Semisynthetic studies identify mitochondria poisons from botanical dietary supplements--geranyloxycoumarins from Aegle marmelos” (Bioorg Med Chem, 2013).
